According to the array DNA melting data of Ke et al. (doi:10.1101/2024.01.08.574731):

Columns and labels:
[1] = melting temperature; fluorescence melt of hairpins on a sequencing array, two-state fit, raised by 9.35 °C to match UV melts; details: sodium 0.088 M
How it was run: (§1)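 Folding enthalpy and melting temperature were estimated with bootstrapped two-state fits and combined across four replicates by inverse-variance weighting, with fitted temperatures raised by 9.35 °C to match UV melts. The data were Cy3 fluorescence of library hairpins, with annealed Cy3 and quencher oligos, on a sequenced MiSeq flow cell in 50 mM Na-HEPES pH 8.0, 25 mM NaCl, imaged in 2.5 °C steps up to 60 °C and normalised to pre-quench Cy3 and control constructs.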

[2] = folding enthalpy; higher = less favourable; fluorescence melt of hairpins on a sequencing array, two-state fit; details: sodium 0.088 M
How it was run: as §1

Sequence | Tm [1] | folding enthalpy [2]
GATGCGCGAAAGCGAATC (((.(((....))).))) | 57.2 °C | -22.3 kcal/mol
GATGCGCGAAAGCGGATC (((.(((....))).))) | 64.5 °C | -30.6 kcal/mol
GATGCTGGAAACAGTGTC ((..(((....)))..)) | 37.8 °C | -26.2 kcal/mol
GATGGACCGAAAGGTATC (((..(((....)))))) | 26.8 °C | -11.1 kcal/mol
GATGGAGGAAACTCCACC (.(((((....))))).) | 34.1 °C | -16.3 kcal/mol
GATGGAGGAAACTCCATC (((((((....))))))) | 59 °C | -38.5 kcal/mol
GATGGCCGAAAGGCTATC (((.(((....))).))) | 57.5 °C | -27.8 kcal/mol
GATGGCGAAAGCCAAATC ((((((....)))..))) | 33.9 °C | -9.36 kcal/mol
GATGGCGAAAGCCCATC ((((((....))).))) | 52.4 °C | -16.6 kcal/mol
GATGGCGAAAGCCGGATC ((((((....)))..))) | 37 °C | -10.2 kcal/mol
GATGGCGGAAACACCATC (((((.(....).))))) | 47.2 °C | -34.3 kcal/mol
GATGGGCGAAAGCCGATC (((.(((....))).))) | 52.7 °C | -18.8 kcal/mol
GATGGTGGAAACACTGTC ((..(((....)))..)) | 35.8 °C | -15.5 kcal/mol
GATGTAGAAATACATC ((((((....)))))) | 45.7 °C | -30.3 kcal/mol
GATGTAGGAAACCACATC (((((.(....).))))) | 37.6 °C | -34.1 kcal/mol
GATGTCGGAAACGACATC (((((((....))))))) | 68.4 °C | -36.4 kcal/mol
GATGTCGGAAACGGCATC ((((.((....)).)))) | 54.4 °C | -46.5 kcal/mol
GATGTGAAAACATC (((((....))))) | 49 °C | -28.4 kcal/mol
GATGTGGAAACACATC ((((((....)))))) | 57.1 °C | -35.5 kcal/mol
GATGTTACGAAAGTAATC (((..(((....)))))) | 26.9 °C | -13.5 kcal/mol
GATGTTGGAAACAACACC (.(((((....))))).) | 34.8 °C | -15.6 kcal/mol
GATTAACCGAAAGGTATC (((..(((....)))))) | 27.6 °C | -12.7 kcal/mol
GATTAACGAAAGTTCATC (((.(((....))).))) | 33.9 °C | -24.6 kcal/mol

Sequence | Tm [1] | folding enthalpy [2]
GATTAACGAAAGTTTATC (((.(((....))).))) | 34.9 °C | -22.8 kcal/mol
GATTAAGGAAACTTAGTC ((.((((....)))).)) | 28 °C | -12.6 kcal/mol
GATTACACGAAAGTGATC (((..(((....)))))) | 26.4 °C | -9.64 kcal/mol
GATTACGAAAGTAAATC ((((((....))).))) | 36 °C | -19.9 kcal/mol
GATTACGAAAGTAAGATC ((((((....)))..))) | 39 °C | -16.2 kcal/mol
GATTACGAAAGTATAATC ((((((....)))..))) | 27.1 °C | -7.84 kcal/mol
GATTACGAAAGTATATC ((((((....))).))) | 32.9 °C | -17.1 kcal/mol
GATTACGCGAAAGCGATC (((..(((....)))))) | 21.4 °C | -6.5 kcal/mol
GATTAGCGAAAGCTGATC (((.(((....))).))) | 51.1 °C | -31 kcal/mol
GATTAGGAAACTAATC ((((((....)))))) | 43.9 °C | -30.5 kcal/mol
GATTAGGCGAAAGCCATC (((..(((....)))))) | 23.4 °C | -8.82 kcal/mol
GATTAGGGAAACCTAGTC ((.((((....)))).)) | 33.7 °C | -25.4 kcal/mol
GATTCCCGAAAGGGGATC (((.(((....))).))) | 57.3 °C | -36.3 kcal/mol
GATTCCGAAAGGACATC ((((((....))).))) | 39.2 °C | -21.4 kcal/mol
GATTCCGAAAGGAGATC ((((((....))).))) | 33.7 °C | -21.3 kcal/mol
GATTCCGAAAGGAGTATC ((((((....)))..))) | 27.1 °C | -15.7 kcal/mol
GATTCCGAAAGGATCATC ((((((....)))..))) | 29.6 °C | -17 kcal/mol
GATTCGGGAAACCGAACC (.(((((....))))).) | 40.2 °C | -13.7 kcal/mol
GATTCTCCGAAAGGAATC (((..(((....)))))) | 28.2 °C | -14.2 kcal/mol
GATTCTGAAAAGAATC ((((((....)))))) | 50 °C | -33.1 kcal/mol
GATTCTGGAAACAGAGTC ((.((((....)))).)) | 38.3 °C | -30.2 kcal/mol
GATTGACGAAAGTCCATC (((.(((....))).))) | 39.3 °C | -23 kcal/mol
GATTGAGCGAAAGCTATC (((..(((....)))))) | 30.7 °C | -11.6 kcal/mol

Sequence | Tm [1] | folding enthalpy [2]
GATTGAGGAAACCCAATC (((((.(....).))))) | 35.1 °C | -29.2 kcal/mol
GATTGCGAAAGCAAATC ((((((....))).))) | 50.2 °C | -15.9 kcal/mol
GATTGCGAAAGCATCATC ((((((....)))..))) | 29.6 °C | -10.9 kcal/mol
GATTGCGAAAGCATTATC ((((((....)))..))) | 26.6 °C | -11.2 kcal/mol
GATTGCGGAAACACAATC (((((.(....).))))) | 41.6 °C | -28.9 kcal/mol
GATTGCGGAAACGCAATC (((((((....))))))) | 67.9 °C | -37.8 kcal/mol
GATTGCGGAAACGTAATC ((((.((....)).)))) | 47.6 °C | -38.8 kcal/mol
GATTGGAAACAATC (((((....))))) | 40.5 °C | -23.6 kcal/mol
GATTGGACGAAAGTCATC (((..(((....)))))) | 27 °C | -10.5 kcal/mol
GATTGGGAAACCAATC ((((((....)))))) | 52.3 °C | -35 kcal/mol
GATTGGGGAAACCCAGTC ((.((((....)))).)) | 44.7 °C | -24.4 kcal/mol
GATTGGGGAAACCTGATC (((..((....))..))) | 30.6 °C | -18.6 kcal/mol
GATTGTGAAAACAATC ((((((....)))))) | 51.4 °C | -35.9 kcal/mol
GATTGTGGAAACACAACC (.(((((....))))).) | 35.9 °C | -16.9 kcal/mol
GATTGTGGAAACACAATC (((((((....))))))) | 56.8 °C | -43.6 kcal/mol
GATTTCACGAAAGTGATC (((..(((....)))))) | 23.4 °C | -9.78 kcal/mol
GATTTCGAAAGAAATC ((((((....)))))) | 55 °C | -38.2 kcal/mol
GATTTGACGAAAGTCATC (((..(((....)))))) | 27.3 °C | -8.24 kcal/mol
GATTTGCGAAAGCAGATC (((.(((....))).))) | 50 °C | -32 kcal/mol
GATTTGGGAAACCAAGTC ((.((((....)))).)) | 38.8 °C | -28.7 kcal/mol
GATTTTGGAAACAGAATC ((((.((....)).)))) | 32.1 °C | -24.7 kcal/mol
GATTTTGGAAACGAAATC (((((.(....).))))) | 39.6 °C | -34.9 kcal/mol
GCAAAAGAAATTTTGC ((((((....)))))) | 46.3 °C | -25.9 kcal/mol

Sequence | Tm [1] | folding enthalpy [2]
GCAAACACGAAAGTGTGC (((..(((....)))))) | 48.6 °C | -15.4 kcal/mol
GCAAACCGAAAGGTATGC (((.(((....))).))) | 53.4 °C | -37.5 kcal/mol
GCAAACGAAAGTTATGC ((((((....))).))) | 38.4 °C | -24.3 kcal/mol
GCAAACGAAAGTTCGTGC ((((((....)))..))) | 35.6 °C | -17.3 kcal/mol
GCAAACGAAAGTTGATGC ((((((....)))..))) | 35.9 °C | -15.2 kcal/mol
GCAAACGGAAACGTTTAC (.(((((....))))).) | 38.4 °C | -18.7 kcal/mol
GCAAACTCGAAAGAGTGC (((..(((....)))))) | 43.8 °C | -18 kcal/mol
GCAAAGCCGAAAGGCTGC (((..(((....)))))) | 54 °C | -14.2 kcal/mol
GCAAAGCGAAAGCCCTGC (((..((....))..))) | 28.5 °C | -10.3 kcal/mol
GCAAAGCGAAAGCTATGC (((.(((....))).))) | 52 °C | -33.5 kcal/mol
GCAAAGGGAAACCTCTGC (((.(((....))).))) | 33.8 °C | -19.1 kcal/mol
GCAAAGGGAAACCTTCGC ((.((((....)))).)) | 39.2 °C | -26.8 kcal/mol
GCAAAGGGAAACCTTTAC (.(((((....))))).) | 28 °C | -15.8 kcal/mol
GCAAAGGGAAACCTTTGC (((((((....))))))) | 64.1 °C | -45.1 kcal/mol
GCAAATCCGAAAGGATGC (((..(((....)))))) | 47.8 °C | -17.5 kcal/mol
GCAAATGCGAAAGCATGC (((..(((....)))))) | 51.4 °C | -15 kcal/mol
GCAAATGGAAACATCTGC (((.(((....))).))) | 33 °C | -20.3 kcal/mol
GCAAATTCGAAAGAATGC (((..(((....)))))) | 35.8 °C | -18.4 kcal/mol
GCAACAGGAAACTGCTGC (((.(((....))).))) | 44.6 °C | -30.2 kcal/mol
GCAACATCGAAAGATTGC (((..(((....)))))) | 34.2 °C | -19.8 kcal/mol
GCAACCCGAAAGGGATGC (((.(((....))).))) | 63.5 °C | -32.9 kcal/mol
GCAACCCGAAAGGGCTGC (((.(((....))).))) | 60.6 °C | -44.6 kcal/mol
